Results on 23 compounds are retold here after ChEMBL document CHEMBL1144418, “Structure-activity relationships of fluorinated lysophosphatidic acid analogues” (J Med Chem, 2005).

For orientation: EC50 means the concentration that produces a half-maximal response.

This assay addresses T1, Lysophosphatidic acid receptor 3 (Homo sapiens, UniProt Q9UBY5).
T1 sequence (Q9UBY5 whole entry): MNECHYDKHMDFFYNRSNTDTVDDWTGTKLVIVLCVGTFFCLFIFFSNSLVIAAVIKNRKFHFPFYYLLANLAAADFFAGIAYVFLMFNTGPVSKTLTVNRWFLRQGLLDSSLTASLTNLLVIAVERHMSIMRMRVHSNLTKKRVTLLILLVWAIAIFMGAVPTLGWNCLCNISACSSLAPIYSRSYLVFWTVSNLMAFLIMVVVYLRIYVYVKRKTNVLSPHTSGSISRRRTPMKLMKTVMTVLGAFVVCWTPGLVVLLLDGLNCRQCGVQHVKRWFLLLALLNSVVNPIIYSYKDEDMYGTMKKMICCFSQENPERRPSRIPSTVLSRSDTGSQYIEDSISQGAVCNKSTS
The assay can be described thus: Agonistic activity as increased intracellular calcium level by human LPA3 receptor expressed in Sf9 cells. It counts as functional. The method in brief: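 Sf9 insect cells infected with baculovirus encoding human LPA3, harvested 48 h post-infection, washed in MES-buffered saline (pH 6.2, 0.1% fatty acid-free BSA, 10 mM CaCl2), loaded with Fura-2 AM 45 min, resuspended at 10^6 cells/mL; ligand-evoked fluorescence at 27 °C in quartz cuvettes, excitation 340/380 nm, emission 500 nm, recorded before and after ligand addition; EC50 from concentration-response.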
For orientation: Calcium flux is commonly read through the fluorescence of an indicator in the cells.

For `CCCCCCCC/C=C/CCCCCCCC(=O)O[C@H](COP(=O)(O)O)C(F)F`, the concentration for a half-maximal effect (EC50) is above 10000 nM.

On to `CCCCCCCC/C=C/CCCCCCCC(=O)OC(CF)COP(=O)(O)O` (single isomer, unassigned; form 2), for which the EC50 is around 200 nM.

As to `CCCCCCCCCCCCCCCC(=O)OC[C@H](F)COP(=O)(O)O`, the EC50 is above 10000 nM.

Consider `CCCCCCCCCCCCCCCC(=O)OCC(O)COP(=O)(O)O` (stereo not drawn) [PALMITOYL], for which the concentration giving a half-maximal response (EC50) is above 10000 nM.

As for `CCCCCCCC/C=C/CCCCCCCC(=O)OC[C@@H](O)CC(F)(F)P(=O)(O)O`, the EC50 stood at 500 nM.

Turning to `CCCCCCCCCCCCCCCC(=O)O[C@H](COP(=O)(O)O)C(F)F`, the 50% effective concentration (EC50) is above 10000 nM.

Consider `CCCCCCCC/C=C/CCCCCCCC(=O)O[C@H](COC)COP(O)(O)=S`, for which the EC50 was around 5000 nM.

With `CCCCCCCCCCCCCCCC(=O)OC[C@H](CC(F)P(=O)(O)O)OC` (stereo partly drawn), the EC50 is above 10000 nM.

For the compound `CCCCCCCCCCCCCCCC(=O)O[C@H](COP(=O)(O)O)CC(F)F`, the EC50 was above 10000 nM.

With `CCCCCCCCCCCCCCCC(=O)O[C@H](COC)CC(F)P(=O)(O)O` (stereo partly drawn), the EC50 was around 10000 nM.

On to `CCCCCCCCCCCCCCCC(=O)OC[C@H](O)CC(F)P(=O)(O)O` (stereo partly drawn), for which the EC50 was above 10000 nM.

Turning to `CCCCCCCC/C=C/CCCCCCCC(=O)OC(CF)COP(=O)(O)O` (single isomer, unassigned; form 1), the EC50 is around 10 nM.

On to `CCCCCCCCCCCCCCCC(=O)OC[C@@H](O)CC(F)P(=O)(O)O` (stereo partly drawn), for which the EC50 came out at 20 nM.

On to `CCCCCCCCCCCCCCCC(=O)OC[C@@H](F)COP(=O)(O)O`, for which the EC50 was above 10000 nM.

With `CCCCCCCCCCCCCCCC(=O)OC(CF)COP(=O)(O)O` (single isomer, unassigned), the half-maximal effective concentration (EC50) was around 3000 nM.

As for `CCCCCCCC/C=C/CCCCCCCC(=O)OC[C@@H](F)COP(=O)(O)O`, the EC50 was above 10000 nM.

Regarding `CCCCCCCC/C=C/CCCCCCCC(=O)O[C@H](COP(=O)(O)O)CC(F)F`, the EC50 was above 10000 nM.

Take `CCCCCCCC/C=C/CCCCCCCC(=O)OC[C@H](O)CC(F)(F)P(=O)(O)O`: the EC50 was around 1000 nM.

Regarding `CCCCCCCC/C=C/CCCCCCCC(=O)OC[C@H](F)COP(=O)(O)O`, the concentration for a half-maximal effect (EC50) is around 1000 nM.

For the compound `CCCCCCCC/C=C/CCCCCCCC(=O)OC[C@H](O)CC(F)P(=O)(O)O` (stereo partly drawn), the concentration giving a half-maximal response (EC50) was 500 nM.

For `CCCCCCCC/C=C/CCCCCCCC(=O)OC[C@H](CC(F)P(=O)(O)O)OC` (stereo partly drawn), the half-maximal effective concentration (EC50) was found to be 20 nM.

Take `CCCCCCCC/C=C/CCCCCCCC(=O)O[C@H](COC)CC(F)P(=O)(O)O` (stereo partly drawn): the 50% effective concentration (EC50) is 5 nM.

With `CCCCCCCC/C=C/CCCCCCCC(=O)OC[C@@H](O)CC(F)P(=O)(O)O` (stereo partly drawn), the 50% effective concentration (EC50) amounted to 0.5 nM.
